TRPC6 inhibitor = blocks the mouse TRPC6 cation channel. Q61143. HEK293-TRPC6, membrane potential dye, ACh-evoked depolarization; hits give low values. B-score at 10 µM. 310,000 compounds, 1.1% hits. AID 2553;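 active = B-score under library mean minus 3 SD, initial fluorescence not abnormally high, positive integrated signal ratio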;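 note: B-score derived from integrated fluorescence ratio over the kinetic read; more negative B-score means stronger inhibition of depolarization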
TRPC4 block = TRPC4 (mouse) channel inhibition; 300,000 compounds, 0.39% hits; HEK293 TRPC4beta/mu-opioid, DAMGO-evoked Fluo4 calcium flux; hits give low values; Q9QUQ5; B-score at 10 µM; AID 2247;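 active = B-score over 3 SD under the library average, no early fluorescence shift, positive overall ratio signal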
Target sequence (Q9QUQ5 whole entry, looked up): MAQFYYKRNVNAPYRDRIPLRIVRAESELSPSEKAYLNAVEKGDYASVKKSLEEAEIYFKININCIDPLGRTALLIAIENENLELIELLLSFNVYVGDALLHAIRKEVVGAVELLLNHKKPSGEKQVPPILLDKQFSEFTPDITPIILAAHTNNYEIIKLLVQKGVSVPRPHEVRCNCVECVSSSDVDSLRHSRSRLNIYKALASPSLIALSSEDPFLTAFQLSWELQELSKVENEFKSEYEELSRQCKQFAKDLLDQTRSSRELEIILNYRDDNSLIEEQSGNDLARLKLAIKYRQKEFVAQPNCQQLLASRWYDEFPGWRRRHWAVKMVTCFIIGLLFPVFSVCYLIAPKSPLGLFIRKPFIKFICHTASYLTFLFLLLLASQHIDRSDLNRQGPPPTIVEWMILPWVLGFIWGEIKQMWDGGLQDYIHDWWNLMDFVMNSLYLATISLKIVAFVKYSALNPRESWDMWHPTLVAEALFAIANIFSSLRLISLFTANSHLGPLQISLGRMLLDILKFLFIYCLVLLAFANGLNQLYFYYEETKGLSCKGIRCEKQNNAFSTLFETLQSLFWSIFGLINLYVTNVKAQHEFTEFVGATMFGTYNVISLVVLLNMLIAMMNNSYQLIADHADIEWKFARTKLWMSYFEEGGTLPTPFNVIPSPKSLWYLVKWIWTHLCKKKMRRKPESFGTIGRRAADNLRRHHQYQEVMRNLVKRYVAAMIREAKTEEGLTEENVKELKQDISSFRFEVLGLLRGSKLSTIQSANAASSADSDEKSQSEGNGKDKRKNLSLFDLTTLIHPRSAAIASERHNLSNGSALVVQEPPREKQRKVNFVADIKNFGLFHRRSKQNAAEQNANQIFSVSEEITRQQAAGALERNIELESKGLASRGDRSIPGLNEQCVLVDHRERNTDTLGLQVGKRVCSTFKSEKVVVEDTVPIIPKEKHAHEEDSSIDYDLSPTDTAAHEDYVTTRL
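Material: HEK293 cells with stable TRPC4beta plus mu-opioid receptor expression / Probe or stimulus: DAMGO in two steps, submaximal then maximal / Compound: single concentration per test compound / Technique: kinetic Fluo4 fluorescence imaging of calcium influx / Read-out: per-well B score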
TRPC6 activator = mouse TRPC6 channel activation. AID 2550. B-score at 10 µM. Q61143. HEK293-TRPC6 membrane potential dye fluorescence; hits give high values. 310,000 compounds, 0.13% hits;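 active = B-score of the integrated fluorescence ratio above library mean plus 3 SD, and starting fluorescence ratio within library mean plus 5 SD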;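 note: higher score means more depolarization so channel activation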
TRPC4 potent = allosterically enhances the mouse TRPC4 cation channel | AID 2227 | B-score at 10 µM | Q9QUQ5 | 310,000 compounds, 0.42% hits | HEK293 TRPC4beta/mu-opioid, DAMGO EC20, Fluo-4 Ca2+ flux; hits give high values;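 active = B-score of calcium response area above 5 SD of library B-scores, with initial fluorescence ratio within 5 SD of library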;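 note: B-score of integrated fluorescence ratio over time as area under calcium response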
TRPC4 agonist = activators of mouse TRPC4 channel. Q9QUQ5. HEK293 TRPC4beta/mu-opioid, Fluo4 calcium fluorescence; hits give high values. B-score at 10 µM. 310,000 compounds, 0.49% hits. AID 2237;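 active = B-score above 5 SD of library B-scores, and initial fluorescence ratio not above library mean plus 5 SD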;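 note: positive B-score marks a calcium rise read as TRPC4 activation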
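Material: HEK293 stable line with TRPC4beta plus mu-opioid receptor; technique: Fluo4 calcium-sensitive dye fluorescence, kinetic, 1 Hz baseline; timing: Fluo4 dye loading 45 min at room temperature, 110 s recording; controls: assay buffer as low control, maximal DAMGO as high control; read-out: integrated baseline-normalised fluorescence ratio, converted to per-well B score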
Active calls of the source: *; i = inactive. Compounds with a hit are over-represented: about 2.3% of the library has one in this group of screens.

SMILES	TRPC6 inhibitor	TRPC4 block	TRPC6 activator	TRPC4 potent	TRPC4 agonist
COC(=O)c1c(NC(=O)C2CCCCC2C(=O)O)sc2c1CCCCC2 (stereo not given)	i	i	i	i	i
O=C(c1ccccc1F)N1CCN(c2ccc([N+](=O)[O-])c3cccnc23)CC1	i	i	i	29*	i
CC(=O)OCCOc1nc(N(C)C)nc(N(C)C)n1	i	i	i	i	i
NNC(=O)c1csc(-c2ncc(C(F)(F)F)cc2Cl)n1	i	i	i	i	i
Cc1cc(C)n2c(nc3ccccc32)c1C(=O)NN	i	i	i	i	i
COC(=O)c1ccccc1NC(=O)Cn1c(=O)n(CCC(=O)NC2CCN(Cc3ccccc3)CC2)c(=O)c2ccccc21	i	i	i	i	i
OCCNc1nc2ccccc2n1CCN1CCCCC1	i	-6*	i	i	i
CC1(C)CC(NC2C3CC4CC(C3)CC2C4)CC(C)(C)N1 (stereo not given)	i	i	i	12*	i
CC(C)(C)C(=O)NC(=S)NNC(=O)C(c1ccccc1)c1ccccc1	i	i	i	i	304*
CC(C)=C(NC(=O)c1ccccc1)C(=O)NC(Cc1ccccc1)C(=O)O (stereo not given)	i	i	i	i	i
COc1ccc(C)cc1N(C(=O)c1snc(C(N)=O)c1N)C(C(=O)NC1CCCC1)c1ccc(F)cc1 (stereo not given)	i	-11*	i	i	i
N#CCCn1cc(C(=O)Nc2ccc(C(=O)O)cc2)c(-c2cccc(Br)c2)n1	i	i	i	i	70*
O=C(N/N=C/c1cccnc1)c1ccccc1OCc1ccc(Br)cc1	i	i	i	i	i
CCCc1nc2ccccc2n1Cc1ccccc1OC	i	-7*	i	i	i
COc1ccccc1NC(=O)C1CCCN1C(=O)Nc1ccc(F)cc1 (stereo not given)	i	i	i	i	i
CS/C(=N\S(=O)(=O)c1cccs1)Nc1ccc(Br)cc1F	i	i	i	i	i
O=C(Nc1ccccc1)C1=C[C@H](c2ccccc2)C[C@H](OCc2ccc(CO)cc2)O1	i	i	i	12*	i
Cc1cc(NC(=O)c2cccs2)n(-c2nc3ccccc3[nH]2)n1	i	i	i	i	i
COC(=O)c1ccccc1NC(=O)NC1CC1	i	i	i	i	i
CCc1cc(=O)oc2c(CNCc3ccccc3F)c(O)c(Cl)cc12	i	i	i	17*	i
O=C(Nc1ccc([N+](=O)[O-])cn1)C1CC1	i	i	i	i	i
CCN1CCN(c2ccc(NC(=O)c3ccc(Br)o3)cc2)CC1	i	i	i	i	i
CCCCN(CC)CCNC(=O)c1ccc2c(Cl)c3c(nc2c1)CCC3	i	i	i	12*	132*
Cc1cc(N2CCN(C)CC2)nc2ccc(NC(=S)NC3CC3)cc12	i	i	i	i	i
COc1ccc(NC(=O)CN2CCC(n3c(C)nc4cc(F)ccc43)CC2)c(OC)c1	i	i	i	i	i
SMILES	TRPC6 inhibitor	TRPC4 block	TRPC6 activator	TRPC4 potent	TRPC4 agonist
CC(=O)N/C(=N/c1nc(C)cc(C)n1)Nc1cccc(C)c1C	i	i	i	i	i
Cc1cccc(C)c1OCCCN1CCCC1	i	i	i	14*	i
Cc1ccc(-c2ccc3c(c2)S(=O)(=O)c2ccccc2C3=O)cc1	i	i	i	29*	i
COc1ccc(C(=O)NC2CCCc3c2cnn3-c2cc(F)cc(F)c2)c(OC)c1OC (stereo not given)	i	i	i	i	i
O=C(O)c1cccc(S(=O)(=O)N2CCN(C(c3ccccc3)c3ccccc3)CC2)c1	i	-9*	i	i	i
Cc1cc(C)nc(/N=C(\N)Nc2ccc(CC(=O)OC(C)C)cc2)n1	i	i	i	i	i
CC(=O)N1CCN(c2ccc(NC(=O)c3cccc([N+](=O)[O-])c3)cc2)CC1	i	i	i	i	i
CCOc1ccc2c(c1)sc(N)[n+]2Cc1cc(C)cc2cccnc12	i	-7*	i	i	i
CCN1/C(=C\c2ccc3cc(C)ccc3[n+]2CC)Sc2cc(C)c(C)cc21	i	i	i	29*	131*

Screening results from PubChem BioAssay.
